# High-throughput results from PubChem BioAssay.
# M1 PAM: potentiates human M1 receptor response to acetylcholine; CHO-K1 hM1, Fluo-8 calcium fluorescence, ACh EC20; 0% = ACh EC20, 100% = maximal ACh; 0.088% of 360,000 active; AID 588819; activation, % at 3 µM; in the data active = activation above about 19%, passing the limit was not always enough
# Target sequence (P11229 whole entry, looked up): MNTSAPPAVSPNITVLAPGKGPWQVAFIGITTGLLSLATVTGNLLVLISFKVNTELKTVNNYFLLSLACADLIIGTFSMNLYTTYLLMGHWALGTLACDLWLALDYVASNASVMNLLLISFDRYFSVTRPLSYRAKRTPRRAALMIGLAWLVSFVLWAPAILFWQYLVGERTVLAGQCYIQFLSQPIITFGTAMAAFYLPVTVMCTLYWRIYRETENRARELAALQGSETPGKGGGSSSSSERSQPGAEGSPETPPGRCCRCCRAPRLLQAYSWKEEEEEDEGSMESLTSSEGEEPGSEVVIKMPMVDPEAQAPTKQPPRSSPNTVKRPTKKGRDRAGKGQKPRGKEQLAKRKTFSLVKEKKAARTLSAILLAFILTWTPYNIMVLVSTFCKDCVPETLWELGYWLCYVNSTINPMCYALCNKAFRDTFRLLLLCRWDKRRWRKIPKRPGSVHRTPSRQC
# M5 PAM: CHRM5 positive allosteric modulation. P08912. CHO-K1 hM5, Fluo-8 calcium, ACh EC20 PAM; 0% = ACh EC20, 100% = ACh EC100. activation, % at 3 µM. 0.3% of 360,000 active. AID 624038;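 active = activation above the run cutoff, the mean activation of all test compounds plus 3 SD, cut at about 18% in these data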
#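 Assay system: CHO-K1 hM5 cells. Also added: acetylcholine at EC20 concentration, added after compound. Dosing: 3 µM, single dose. Times: compound preincubation 140 s before EC20 acetylcholine addition. Signal: Fluo-8 calcium fluorescence. Measure: % activation relative to EC20 and EC100 ACh responses. Repeats: singlicate, one well per test compound.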
# M1 antag: human CHRM1 antagonism | AID 588852 | 1.3% of 360,000 active | P11229 | inhibition, % at 3 µM | CHO-K1 hM1, Fluo-8 calcium fluorescence, ACh EC80 antagonist;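 active = percent inhibition above its own plate's cutoff, namely the mean of that plate's compound wells plus 3 SD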;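 also: peak over basal fluorescence ratio during 140 s after agonist addition; 0% = ACh EC80 plus DMSO and 100% = DMSO alone without agonist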
# CHRM5 agonist: CHRM5 agonism in calcium assay | P08912 | CHO-K1 hM5 cells, Fluo-8 calcium fluorescence; 0% DMSO wells, 100% maximal acetylcholine response | activation, % at 3 µM | 0.19% of 360,000 active;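 active = activation above the run's mean over test compounds plus 3 SD, cut at about 23% in these data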;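 also: signal is peak over basal fluorescence ratio across the kinetic read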
# M5 antag: antagonists of human muscarinic M5 receptor (CHRM5). P08912. CHO-hM5 cells, Fluo-8 calcium fluorescence, ACh EC80. inhibition, % at 3 µM. 0.59% of 360,000 active. AID 624040;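 active = inhibition above a per-plate cutoff, the mean of that plate's test compounds plus 3 SD, cut at about 27% in these data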;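 also: 0% = acetylcholine EC80 with DMSO and 100% = DMSO without agonist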
# M1 ag: human M1 muscarinic receptor agonism | AID 588814 | 0.33% of 360,000 active | CHO-K1 hM1, Fluo-8 calcium fluorescence, agonist mode; 0% DMSO, 100% acetylcholine EC100 | activation, % at 3 µM | P11229;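 active = activation above the run's mean compound activation plus 3 SD, cut at about 16% in these data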;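 also: peak over basal fluorescence ratio within a 140 s kinetic read after compound addition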
# Active calls of the source: *; . = no result given. Shown are actives, neighbours in structure and some others; about 2% of the full set was active somewhere.
SMILES,M1 PAM,M5 PAM,M1 antag,CHRM5 agonist,M5 antag,M1 ag
CCOC(=O)C1CCCN(C(=O)CSc2nc(C)cc(C)n2)C1 (centres undefined),-5,-7,8,2,22,38*
CC(C)Oc1ccc(CN2CCC2(C)C(=O)Nc2cnc3ccccc3c2)cc1 (centres undefined),-14,-16,15,0,10,-5
CCCCCCCCNCCS(=O)(=O)NC1CCCCC1,0,4,-14,1,-13,3
CC(OC(=O)CNC(=O)c1cccs1)C(=O)Nc1ccc(S(N)(=O)=O)cc1 (centres undefined),9,2,-12,0,7,4
Cc1ccc(CNS(=O)(=O)c2ccc(Cl)s2)cc1,8,0,-16,-2,-4,-5
CC(=O)Nc1ccccc1OCC(=O)c1cc(C)n(Cc2cccs2)c1C,-10,-17,32*,6,30*,1
CCCc1nc2c(Cl)cc(C(F)(F)F)cn2c1Cc1ccc(OC)cc1C,.,-5,.,-1,-3,.
CC1CCCCN1C(=O)CSc1nc2ccccc2[nH]1 (centres undefined),-4,4,9,2,-1,-4
CCOc1ccc(S(=O)(=O)NCCC(=O)NCC(c2ccc(OC)cc2)N2CCOCC2)cc1 (centres undefined),8,-2,-19,-3,10,-7
CCOC(=O)C1(CCc2ccccc2)CCN(Cc2ccc(C(=O)OC)cc2)CC1,-4,-10,-2,-5,1,-4
OCC[C@H]1NCc2cc(CO)cc(-c3ccccc3)c21,1,-2,-7,-1,-8,-4
COc1ccc(C(=O)NC(C(=O)NCc2ccccn2)C(C)C)cc1 (centres undefined),0,-5,2,-7,10,-2
COc1cccc(C2CC(c3ccccc3)=NN2S(=O)(=O)c2ccc(C)cc2)c1OC (centres undefined),0,27*,4,5,3,-1
COc1cccc(CNC(=O)[C@@H]2CCCN2C(=O)[C@@H]2CCCN2C(=O)OC(C)(C)C)c1,.,7,.,3,-1,.
Nc1cc(S(=O)(=O)Nc2ccc(Cl)cc2)ccc1N1CCOCC1,-14,-23,39*,17,19,6
CCN(CC)CC#CCC(O)(c1ccccc1)c1ccccc1,-25,-35,93*,-16,29*,-7
CCOc1cccc(-c2c(C(=O)N/N=C(\C)c3cccs3)nnn2-c2nonc2N)c1,4,2,0,12,1,31*
c1ccc(SCCc2ccncc2)cc1,-29,1,101*,-9,-1,-9
O=C(C1CCCN1S(=O)(=O)c1cccc2cccnc12)N1CCn2c1nc1ccccc12 (centres undefined),19,-4,-6,0,10,13
COCCCNc1nc(N)c([N+](=O)[O-])c(Nc2cc(OC)ccc2OC)n1,13,8,-5,36*,5,12
CCCCCC(=O)N1C[C@@H](O)[C@H](n2cc(COC(=O)c3ccccc3)nn2)C[C@@H]1c1ccc(OC)cc1,3,1,-3,-1,-6,0
COc1ccc(-c2ccc(N3C(c4cc(OC)cc(OC)c4)=Cc4ccc(OC)cc4C3CC(C)=O)cc2)cc1 (centres undefined),.,-8,.,-6,8,.
COC(=O)c1ccc(COc2ccc(/C=N/N3CCN(C)CC3)cc2)cc1,-31,-20,31,-4,17,-10
CCN(CC)C(=O)c1oc2ccc(S(=O)(=O)N3CC(C)CC(C)C3)cc2c1C (centres undefined),-9,-12,16,-2,30*,-5
Nn1cnc2c(c1=O)C1(CCCCC1)Cc1ccccc1-2,14,1,-7,0,4,-8
SMILES,M1 PAM,M5 PAM,M1 antag,CHRM5 agonist,M5 antag,M1 ag
CC(C)CCNC(=O)c1cc(S(=O)(=O)N2CCC3(CC2)OCCO3)ccc1F,2,-2,-10,1,4,-2
COc1ccc(-c2csc(NC(=O)c3ccccc3NS(=O)(=O)c3ccc(F)c(F)c3)n2)cc1,-16,-36,43*,1,42*,2
O=C(NCC1CCCCC1)c1ccc2nc([C@@H]3O[C@H](CO)[C@H](O)[C@H](O)[C@H]3O)[nH]c2c1,14,-1,-20,0,4,3
CC(C)NC(=O)N(C)C[C@@H]1OCc2cnnn2CCCC(=O)N([C@@H](C)CO)C[C@H]1C,10,3,-13,0,-1,-2
O=C(c1ccccc1)C1N=NCC1c1ccc(Cl)cc1 (centres undefined),2,-20,-3,27*,33*,-3
c1ccc(-c2cncnc2)cc1,0,20*,3,7,-9,-1
Cc1c(C(=O)OCC(C)(C)CN(C)C)oc2ccccc12,-20,0,53*,-13,-3,-4
CCN(CC)S(=O)(=O)c1cccc(C(=O)N/N=C/c2ccc(O)c(O)c2O)c1,26*,0,6,-1,-6,-6
Cc1c(C(c2ccc(O)cc2)c2c(C)n(C)n(-c3ccccc3)c2=O)c(=O)n(-c2ccccc2)n1C,-8,-13,2,1,31*,-3
CCCCNc1c(-c2cccc(-c3ccc(OC)cc3)c2)nc2cc(C)ccn12,-29,-32,62*,-7,28*,-8
COCCNc1nc(NCc2ccccc2)c2cnn(C)c2n1,-5,3,10,2,2,-2
O=C(NCC(c1ccco1)N1CCCCC1)C(c1ccccc1)c1ccccc1 (centres undefined),-25,-28,78*,-15,21,-8
CN(C)CCCN1c2ccc([N+](=O)[O-])cc2CCc2cc([N+](=O)[O-])ccc21,-2,10,6,2,-2,-5
O=C(Nc1ccc(Cl)c(Cl)c1)Nc1ccc(N2CCCC2)c(S(=O)(=O)Nc2ccccc2Cl)c1,-9,-5,18,0,16,-4
CCN(CC)CC(C)(C)COC(=O)c1oc2ccccc2c1C,-22,3,32*,-14,-4,-7
COc1cc(NCCCC(C)N)c2ncccc2c1 (centres undefined),2,22*,-8,0,5,-3
O=[N+]([O-])/C=C/c1cn(Cc2ccc(F)cc2)c2ccccc12,15,9,33*,2,13,-3
